Assay results from publication PMC8985159 (RSC Chemical Biology, 2022).
Like-named read-outs stand apart in the source and are kept apart here.

What was measured:
[1] = molecular target: T1, Sirt2 (Homo sapiens, UniProt Q8IXJ6); experiment: Determination of kinetic parameters for ZMAL and ZMML; assay type: biochemical; details: substrate of Sirt2; mean ± SD (n = 3)
T1 sequence (Q8IXJ6 56-356): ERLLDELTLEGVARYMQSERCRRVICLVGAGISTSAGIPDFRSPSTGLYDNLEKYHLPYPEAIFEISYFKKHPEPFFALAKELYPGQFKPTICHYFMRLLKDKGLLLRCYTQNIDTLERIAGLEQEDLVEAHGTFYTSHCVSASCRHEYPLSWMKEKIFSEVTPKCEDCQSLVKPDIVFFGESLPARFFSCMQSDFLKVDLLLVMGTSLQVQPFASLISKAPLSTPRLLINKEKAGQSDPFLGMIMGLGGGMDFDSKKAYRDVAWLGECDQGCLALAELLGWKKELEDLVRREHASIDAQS

[2] = molecular target: T2, Sirt1_134-747 (Homo sapiens, UniProt Q96EB6); experiment: Sirtuin deacetylation activity assay; assay type: biochemical
T2 sequence (Q96EB6 134-747): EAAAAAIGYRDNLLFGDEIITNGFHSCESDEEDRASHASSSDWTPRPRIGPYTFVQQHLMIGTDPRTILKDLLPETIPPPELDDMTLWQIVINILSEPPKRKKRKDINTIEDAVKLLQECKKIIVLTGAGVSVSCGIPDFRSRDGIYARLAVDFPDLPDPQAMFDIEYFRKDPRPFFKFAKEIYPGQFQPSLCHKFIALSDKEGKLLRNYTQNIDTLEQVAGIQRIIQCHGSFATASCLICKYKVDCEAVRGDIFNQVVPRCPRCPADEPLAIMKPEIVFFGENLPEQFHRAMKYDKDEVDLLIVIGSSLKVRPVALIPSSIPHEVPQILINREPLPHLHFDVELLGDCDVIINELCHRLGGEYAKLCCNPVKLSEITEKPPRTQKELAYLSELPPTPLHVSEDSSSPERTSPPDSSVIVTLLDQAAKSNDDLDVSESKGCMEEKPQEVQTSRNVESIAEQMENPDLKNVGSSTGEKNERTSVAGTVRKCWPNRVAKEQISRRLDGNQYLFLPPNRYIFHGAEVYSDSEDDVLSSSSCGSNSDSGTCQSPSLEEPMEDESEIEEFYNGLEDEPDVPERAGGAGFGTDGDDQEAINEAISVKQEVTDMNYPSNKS

[3] = molecular target: T3, Sirt2_56-356 (Homo sapiens, UniProt Q8IXJ6); experiment: Sirtuin deacetylation activity assay; assay type: biochemical
T3 sequence (Q8IXJ6 56-356): T1 sequence (Q8IXJ6 56-356)

[4] = molecular target: T3, Sirt2_56-356; experiment: Sirt2 demyristoylation activity assay; assay type: biochemical
[5] = molecular target: T4, Sirt3_118-395 (Homo sapiens, UniProt Q9NTG7); experiment: Sirtuin deacetylation activity assay; assay type: biochemical
T4 sequence (Q9NTG7 118-395): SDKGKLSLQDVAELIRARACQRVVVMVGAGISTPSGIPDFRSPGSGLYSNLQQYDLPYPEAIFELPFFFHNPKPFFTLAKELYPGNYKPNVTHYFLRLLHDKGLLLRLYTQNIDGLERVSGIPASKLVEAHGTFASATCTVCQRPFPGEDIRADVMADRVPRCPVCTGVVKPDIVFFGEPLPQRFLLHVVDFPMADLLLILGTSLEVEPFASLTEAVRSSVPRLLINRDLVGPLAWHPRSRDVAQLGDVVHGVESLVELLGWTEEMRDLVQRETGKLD

[6] = molecular target: human recombinant HDAC1 (Homo sapiens, UniProt Q13547); experiment: HDAC1 activity assay; assay type: biochemical
Summary of the method: (§1)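 Enzyme was incubated with serially diluted test compound in DMSO and ZMAL (added from a 126 μM solution) for 90 min at 37 °C. Stop solution (33 μM trichostatin A, 6 mg/mL trypsin) was added, followed by 30 min at 37 °C. Fluorescence read at Ex 390 / Em 460 nm.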

[7] = molecular target: T5, human recombinant HDAC6 (Homo sapiens, UniProt Q9UBN7); experiment: HDAC6 activity assay; assay type: biochemical
T5 sequence (Q9UBN7 1-1215): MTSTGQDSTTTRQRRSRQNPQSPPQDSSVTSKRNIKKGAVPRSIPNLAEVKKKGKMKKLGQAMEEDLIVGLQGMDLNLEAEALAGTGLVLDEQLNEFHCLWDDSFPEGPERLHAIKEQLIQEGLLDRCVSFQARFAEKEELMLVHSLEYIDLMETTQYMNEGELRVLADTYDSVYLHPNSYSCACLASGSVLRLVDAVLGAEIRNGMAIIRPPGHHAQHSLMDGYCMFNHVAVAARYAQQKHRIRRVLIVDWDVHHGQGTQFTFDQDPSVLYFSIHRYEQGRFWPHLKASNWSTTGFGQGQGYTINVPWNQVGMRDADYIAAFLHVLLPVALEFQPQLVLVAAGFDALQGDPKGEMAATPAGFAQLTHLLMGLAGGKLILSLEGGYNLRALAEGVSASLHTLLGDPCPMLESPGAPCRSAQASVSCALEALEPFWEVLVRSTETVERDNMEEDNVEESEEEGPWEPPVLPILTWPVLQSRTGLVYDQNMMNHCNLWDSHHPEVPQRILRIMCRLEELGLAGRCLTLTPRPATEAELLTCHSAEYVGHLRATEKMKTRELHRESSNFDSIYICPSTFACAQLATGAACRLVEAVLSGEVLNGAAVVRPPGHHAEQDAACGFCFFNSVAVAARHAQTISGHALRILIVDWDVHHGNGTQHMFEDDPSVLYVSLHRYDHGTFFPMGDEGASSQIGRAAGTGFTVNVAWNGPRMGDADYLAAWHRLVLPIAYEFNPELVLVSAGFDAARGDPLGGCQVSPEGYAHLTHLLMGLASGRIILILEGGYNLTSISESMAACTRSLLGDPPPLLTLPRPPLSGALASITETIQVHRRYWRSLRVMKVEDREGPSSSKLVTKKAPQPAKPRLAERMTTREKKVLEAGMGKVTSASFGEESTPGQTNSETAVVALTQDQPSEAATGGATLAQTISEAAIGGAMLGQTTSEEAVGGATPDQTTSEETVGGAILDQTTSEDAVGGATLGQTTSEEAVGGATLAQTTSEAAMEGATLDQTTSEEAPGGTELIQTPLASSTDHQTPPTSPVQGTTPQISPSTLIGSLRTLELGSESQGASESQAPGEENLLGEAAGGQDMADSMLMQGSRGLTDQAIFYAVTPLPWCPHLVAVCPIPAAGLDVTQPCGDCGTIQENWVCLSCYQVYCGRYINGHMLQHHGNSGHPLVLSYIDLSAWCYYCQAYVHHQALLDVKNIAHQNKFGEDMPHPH
Summary of the method: as §1

[8] = molecular target: T6, N-terminally labelled Nluc-Sirt2 fusion protein (Homo sapiens, UniProt Q8IXJ6); experiment: NanoBRET assay, N-terminal Nluc-Sirt2 fusion in HEK293T cells
T6 sequence (Q8IXJ6 50-356): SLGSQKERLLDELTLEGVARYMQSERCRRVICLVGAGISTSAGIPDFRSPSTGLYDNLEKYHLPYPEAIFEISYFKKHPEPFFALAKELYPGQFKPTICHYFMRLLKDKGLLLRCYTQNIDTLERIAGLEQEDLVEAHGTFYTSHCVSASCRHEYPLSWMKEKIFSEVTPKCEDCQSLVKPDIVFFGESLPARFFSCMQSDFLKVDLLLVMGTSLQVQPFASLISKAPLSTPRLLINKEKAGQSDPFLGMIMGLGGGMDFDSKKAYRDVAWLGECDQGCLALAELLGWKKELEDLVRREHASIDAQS

[9] = test system: PC-3M-luc cells; experiment: Migration assay; assay type: cell-based, human
[10] = molecular target: T3, Sirt2_56-356; experiment: Fluorescence polarization assay; assay type: binding
[11] = molecular target: T1, Sirt2; details: read-out: In vitro Sirt2 activity assay IC50; cited from earlier work
[12] = test system: HGC-27 cells; experiment: Cell viability assay; assay type: cell-based; details: Homo sapiens
Summary of the method: (§2)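 MTS/PMS (20:1) viability assay. Cells were seeded at 2000 per well with test compound or vehicle (0.5% DMSO final) and incubated 72 or 120 h at 37 °C, 5% CO2. Absorbance was read 2–4 h after reagent addition. Media: HEK293T in DMEM with 10% FBS, 2 mM glutamine and 1% pen-strep; HGC-27 in DMEM:Ham's 12 (1:1) with 5% FCS.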

[13] = test system: PC-3M-luc cells; experiment: Cell viability assay; assay type: cell-based, human; details: 3 days vs 5 days
[14] = test system: HEK293T cells; experiment: Cell viability assay; assay type: cell-based; details: Homo sapiens, HEK-293T
Summary of the method: as §2

[15] = test system: PC-3M-luc cells; experiment: Colony Forming Unit; assay type: cell-based, human
Summary of the method: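 PC-3M-luc cells were grown in RPMI 1640 with 10% FBS, 2 mM glutamine and 1% pen-strep, then seeded at 250 cells per well. After 2–3 h, test compound or vehicle was added (0.5% DMSO final) and plates were incubated 7 days at 37 °C, 5% CO2. Cells were PBS-washed, fixed in 4% PFA for 20 min at RT and stained with 0.01% crystal violet for 30 min. Colonies were then counted.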

[16] = test system: c-Myc protein levels in PC-3M-luc cells; experiment: Western blot of c-Myc protein levels; assay type: cell-based, human; details: 24 h
[17] = test system: α-tubulin acetylation in PC-3M-luc cells; experiment: Acetylation levels of α-tubulin by immunofluorescence; assay type: cell-based, human; details: 20 μM, 5 hours
Summary of the method: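 PC-3M-luc cells were plated at 20 000 per well, incubated overnight at 37 °C and 5% CO2, then exposed to 20 μM test compound for 5 h. They were fixed in 4% PFA for 8–10 min at RT and extracted with PBS/0.1% Triton X-100. Blocking used PBS/0.1% Triton/5% FCS. […] Read-out was immunofluorescence microscopy.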

[18] = test system: KRas4a fatty acylation in HEK293T cells; experiment: In cell inhibition of SIRT2 defatty-acylation of KRas-4a; assay type: cell-based, human; details: 25 μM
[19] = In vitro Sirt2 activity assay IC50, Table 2
[20] = tracer 13 2 μM, HEK293T, 2 h, mean ± SD

human recombinant HDAC1, sequence (Q13547 whole entry): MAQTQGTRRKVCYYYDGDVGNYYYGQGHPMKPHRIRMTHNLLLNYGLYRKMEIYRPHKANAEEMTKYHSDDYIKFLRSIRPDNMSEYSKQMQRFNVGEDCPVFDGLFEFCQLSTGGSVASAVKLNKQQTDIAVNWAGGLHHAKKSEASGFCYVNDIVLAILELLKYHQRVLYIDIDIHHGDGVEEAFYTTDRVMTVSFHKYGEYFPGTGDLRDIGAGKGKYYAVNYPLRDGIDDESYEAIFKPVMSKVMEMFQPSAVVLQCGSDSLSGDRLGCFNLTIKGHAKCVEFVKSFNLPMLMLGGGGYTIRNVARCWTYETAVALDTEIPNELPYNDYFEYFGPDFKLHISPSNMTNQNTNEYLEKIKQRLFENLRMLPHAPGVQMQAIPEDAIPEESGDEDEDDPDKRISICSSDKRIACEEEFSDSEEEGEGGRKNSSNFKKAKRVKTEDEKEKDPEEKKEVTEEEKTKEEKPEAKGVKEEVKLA

SMILES	IC50 [2] [µM]	IC50 [3, 19] [µM]	IC50 [4] [µM]	IC50 [5] [µM]	IC50 [6] [µM]	IC50 [7] [µM]	IC50 [8] [µM]	further results
CCCCCCCCCCCCCC(=O)NCCCCC(NC(=O)OCc1ccccc1)C(=O)Nc1ccc2c(C)cc(=O)oc2c1 (stereo not drawn) [ZMML]								Km [1]: 6.7 ± 1 µM
CC(=O)NCCCCC(NC(=O)OCc1ccccc1)C(=O)Nc1ccc2c(C)cc(=O)oc2c1 (stereo not drawn) [ZMAL, Z-(Ac)Lys-AMC]								Km [1]: 510 ± 95 µM
Cc1ccc(Cn2cc(COc3cccc(Cc4cnc(NC(=O)CSc5nc(C)cc(C)n5)s4)c3)nn2)cc1 [Compound 9]	> 100	0.17 ± 0.02	2 ± 0.3	> 100	> 100	> 100	0.4 ± 0.02	
CCCCCCCC(=O)Nc1ncc(Cc2cccc(OCc3cn(CCOC)nn3)c2)s1 [Compound 5]	> 100			> 100	> 100	> 100		IC50 ([3]; Sirt2 Deacet. IC50, mean ± SD): 0.46 ± 0.21 µM; inhibition at 20 µM ([4]; read-out: Sirt2 Demyr. percentage of inhibition): 23.2%; inhibition at 10 µM ([9]; Homo sapiens, read-out: migration inhibition): 35%; Sirt2 binding in the FP assay compared to SirReal2 (in words) [10]: weaker binding; NanoBRET assay IC50 [8, 20]: did not detect cellular Sirt2 binding
O=C(NCc1cccnc1)c1ccc2c(c1)C1C3CCC(C3)C1C(c1ccccc1)N2 (stereo not drawn) [AEM2, reference compound]								IC50 [11]: 3.8 µM; IC50 ([8]; read-out: NanoBRET assay IC50, tracer 13 2 μM, HEK293T, 2 h, mean ± SD): 5.2 ± 0.2 µM
Cc1cc(C)nc(SCC(=O)Nc2ncc(Cc3cccc(OCc4cn(Cc5ccccc5C)nn4)c3)s2)n1 [Compound 8]	> 100	0.16 ± 0.02	3.9 ± 0.2	> 100	> 100	> 100	1 ± 0.05	
Cc1cc(C)nc(SCC(=O)Nc2ncc(Cc3cccc(OCc4cn(Cc5ccc(OCCN6CCOCC6)cc5)nn4)c3)s2)n1 [Compound 12]	> 100	0.12 ± 0.01		> 100	> 100	> 100	0.098 ± 0.004	GI50 [12]: 8.21 ± 0.59 µM; dependence of the effect on cell viability on incubation time [13]: higher effects on the cell viability of PC-3M-luc cells could be observed after prolonged incubation time; GI50 [14]: 7.7 ± 0.71 µM; effect on colony formation (in words) [15]: Colony formation was almost completely prevented; concentration-dependent effect on cell migration [9]: concentration-dependent inhibition of migration; c-Myc protein levels (in words) ([16]; 10 μM): completely absent; concentration dependence of c-Myc levels [16]: reduced in a concentration-dependent manner; acetylation levels of α-tubulin [17]: elevated; KRas4a acylation levels (in words) [18]: increased acylation levels of KRas4a compared to DMSO treated cells; IC50 [10]: 0.07 ± 0.02 µM; NanoBRET binding in digitonin permeabilized vs untreated cells ([8]; digitonin 50 μg mL−1): None of the tested compounds revealed significant differences in the NanoBRET signals between permeabilized (digitonin) and untreated cells
COCCn1cc(COc2cccc(Cc3cnc(NC(=O)CSc4nc(-c5ccccc5)cc(-c5ccccc5)n4)s3)c2)nn1 [Compound 7]	> 100		> 100	> 100	> 100	> 100		IC50 ([3]; Sirt2 Deacet. IC50, mean ± SD): 620 ± 72 µM; decreased potency compared to the positive control SirReal2 ([3]; Sirt2 deacetylation): more than 1000 fold; acetylation levels of α-tubulin [17]: Only weak effects; Sirt2 binding in the FP assay compared to SirReal2 (in words) [10]: weaker binding; NanoBRET assay IC50 [8, 20]: did not detect cellular Sirt2 binding
